Test system: MS2 coat protein
Test: apparent Kd, MS2 coat protein; higher = weaker binding; RNA-MaP array; FMN 200 µM where present
Procedure, shortened: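 The titrant was SNAP-549-labelled MS2 coat protein, run from 0.7 or 1.5 nM in doubling steps to 3 µM. It was applied to designs transcribed by stalled E. coli RNA polymerase on Illumina sequencing-chip clusters, without ligand first and then with constant ligand, in 100 mM Tris-HCl pH 7.5, 80 mM KCl, 4 mM MgCl2, BSA, DTT, yeast tRNA and Tween-20. The apparent Kd is the median of filtered per-cluster binding-curve fits, with green signal normalised to red-channel RNA signal and control-cluster median Fmax.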

[1] = designed as: OFF switch for flavin mononucleotide, no ligand
[2] = ligand present: flavin mononucleotide, designed as: OFF switch for flavin mononucleotide
[3] = designed as: ON switch for flavin mononucleotide, no ligand
[4] = ligand present: flavin mononucleotide, designed as: ON switch for flavin mononucleotide

| Sequence | apparent Kd [1] [nM] | apparent Kd [2] [nM] | apparent Kd [3] [nM] | apparent Kd [4] [nM] |
| --- | --- | --- | --- | --- |
| AUACCACGAGGAUAUCGUCUAUAAUACAUGAGGAUCACCCAUGUUAUAUAUGUAAUGUUUCGAGAAGGCGUGUUUU | 16.6 | 12.9 |  |  |
| GAAAGGGCAGGAUAUGCAUGUUGGCAAAAUUCUCAGCAAGAACAUGAGGAUCACCCAUGUAGAAGGGCCAACGG | 42.3 | 59.9 |  |  |
| GCGUUGUACGAGAAGGCCAAUACAUGAGGAUCACCCAUGUUAAGUUGUUUUGGAGGAUAUCGAUCACUUACAAUAAUGCAACGC | 7.23 | 6.31 |  |  |
| AUUUCAAUUGUUUACAUGAGGAUCACCCAUGUCAUAAGUCAUGAGGAUAUGGUAUUGUAGUUAUUCCAGAAGGCAUAUAGCUUA |  |  | 38.5 | 14.4 |
| AUGACUUAUGUAGGAUAUGCAUAGAGUUGCUAUGCAGAAGGACAUGAGGAUCACCCAUGUAUGUAUACCUUACAAAACUAGCAU | 9.07 | 54 |  |  |
| ACUAAACGAGGAUAUACUAACAAACCUCAAACAUACAUCAAACAUGAGGAUCACCCAUGUAGAAGGCGUAAACU | 37.6 | 17.6 |  |  |
| GGUGCACAUGAGAAGGCGAUCAUGAAACAUGAUCGAGGAUAUCAUGUAAACAUGAGGAUCACCCAUGUAUGGGAAAAGUGCACC |  |  | 114 | 10.9 |
| GCUAUCGCAUGAGGAUAUGGUCAGCUUUGCUGACCAGAAGGCAUGUCAUAAGACAUGAGGAUCACCCAUGUAGUUAAGAUAGCA |  |  | 840 | 50.5 |
| AUAGUUAGUAUAGAUGAGGGCAGCAGAAGGCAAUAUGCUUGUGCCGACAUGAGGAUCACCCAUGUUGAGGAUAUGCGUCCUUCG | 6 | 16.9 |  |  |
| CAAGGCGUUGACCGACUCCAGACAUGAGGAUCACCCAUGUAGAAGGAUAUGUACCGCACCCUUGGACAGAAGGUCUACUGGGUU | 17 | 38.9 |  |  |
| GUCAUCGCAUGAGGAUAUGGCACCGUUUCGGUGCCAGAAGGCAUGUCAAAUGACAUGAGGAUCACCCAUGUAGUUAAGAUGGCA |  |  | 229 | 17 |
| GAAAAGUGAGGAUAUGGUAAUGUAAGUAUGUAGUAUGUAAUCCAGAAGGCACAUGAGGAUCACCCAUGUAAAAG | 23 | 25.2 |  |  |
| CGAUGACAAAGUCAUCGAAUACGAACAUGAGGAUCACCCAUGUAGGAUAUGCUACUCAAAGAGUAGCAGAAGGACAUGUGCCUU | 36.9 | 271 |  |  |
| UGAUCCGCAUCGGCGCACAAGACAUGAGGAUCACCCAUGUACAGAAGGCGAAAAGCGAAGGCGGUCGAGGAUAUGUACCUACGG | 6.92 | 15.7 |  |  |
| UUCUUUCCUCAUGUACAUGAGGAACAUGAGGAUCACCCAUGUAGAAGGAUUUCAAUUAAAUUAAAAUAGGAUAUACAUCUAUUU | 10.4 | 9.34 |  |  |
| GGUACCAUCACAGGAUAUGCUUUCCUUUGGGAAGCAGAAGGGUGUAACAUGAGGAUCACCCAUGUGGUGCCAGGGCGUGAGCCU |  |  | 216 | 16 |
| AUGUGGUGCGUAGGAUAUCAUUGAGGAAAACCCUGAGAAGGACGUGAGGACAUGAGGAUCACCCAUGUGGAUCACCCAUGUCAU | 237 | 237 |  |  |
| ACAUGAUAUGUAGGAUAUCACAUUAAUUGAUUCAUAUUUCAAUAUAGCAUUUGAGAAGGACAUUUACAUGAGGAUCACCCAUGU | 9.18 | 8.64 |  |  |
| ACGGCACAUGAGGAUCACCCAUGUGCCGAGAGGCGAGGAUAUCGAAAAAAAAAAAAAAAACGAGAAGGCGCGAGAA |  |  | 16.5 | 14.4 |
| CAGGUAGCUACAGGAUAUACACGUCUGGAUAAACCAGACGAAUACCUUACAUGAGGAUCACCCAUGUAGAAGGGUAGCUGCCUG | 16.9 | 19.8 |  |  |
| UUUUAACAUGAGGAUCACCCAUGUGAGGAUAUCGAAAUUUAUAUUUAUAUUUAUAUAUCGAGAAGGCACAUUUU | 128 | 127 |  |  |

| Sequence | apparent Kd [1] [nM] | apparent Kd [2] [nM] | apparent Kd [3] [nM] | apparent Kd [4] [nM] |
| --- | --- | --- | --- | --- |
| GAGCGAAAGCUCAAUGUCGAUAGCAGAAGGACAUGUAAAACCAUGAAAACAUGAGGAUCACCCAUGUAGGAUAUGCUAUCGACU | 9.7 | 95.8 |  |  |
| UGAAAUCAUGUAGGAUAUGCAUGGCGAAGCUACGCAGAAGGACAUGAGGAUCACCCAUGUUCUAGCGUCUGAGUACAGAUGCAA | 19.6 | 64.9 |  |  |
| AAUUGACCGCUAGGAUAUGCACAUGAGGAUCACCCAUGUAAGCGUGUAAAGUGGUAUGCCCGUGUGUAGAAGGAGCGAUGCUGA | 47.6 | 40.6 |  |  |
| UGGCCGAAGUUAGGAUAUUGGUUAGGGACGGACUAAGAAGGAGCACAUACAUGAGGAUCACCCAUGUUAGAAGAAGAUCCUCCA | 29.3 | 26.7 |  |  |
| UCACAGUGUCGUUAUCCGUAGCGAACAUGAGGAUCACCCAUGUAGGAUAUGUUAUUAAACUAAUAACAGAAGGACGUUGGUCGG | 36.7 | 220 |  |  |
| CUUUAGUGAGGAUAUUAGUAGUAAUACAAUAGUAUUACUACUGAGAAGGCACAUGAGGAUCACCCAUGUUCCUC | 27.8 | 292 |  |  |
| GAGGGUUAAGGAUAUACAUGAGGAUCACCCAUGUAUGGCAAGCCAUAAUCCUCAUUAAGUAGAAGGUAACCUUC | 11.7 | 15.3 |  |  |
| GCCUUACCGGUCAGGAUAUACAUUUGUUACUCUUUGUAGAAGGGACAUGAGGAUCACCCAUGUACAUUACAUUC | 19.1 | 19.2 |  |  |
| CGAUAGGACAGAGGAUAUACACAUGAGGAUCACCCAUGUGAUUACAACGCUUAAGCUUCAAACAUGUAGAAGGCUGUCCUAUCG | 10.8 | 19.4 |  |  |
| UGAUAGGACAGAGGAUAUGCCGAUAGGAUUUACUAUCGAAGAAUCCUCACAUGAGGAUCACCCAUGUAGAAGGCUGUCCUAUCU | 7.36 | 35.9 |  |  |
| CUUUCGUGAGGAUAUGUGGCUUCGAUCGUGAGAUCGAGGCUACAGAAGGCACAUGAGGAUCACCCAUGUUCCUC | 38.8 | 487 |  |  |
| CGGAGCAUCGAGAAGGGCACAUGGACAACUAAACAUGAGGAUCACCCAUGUGCAGGAUAUCGAAAAUCAUGUGGCCUUGGCCGU | 15.9 | 155 |  |  |
| GUUAUGUUAGGAUAUGCUUAUGGUGGGUGCUCAGAUAUGAUGCAGAAGGGACAUGAGGAUCACCCAUGUACUGU | 484 | 310 |  |  |
| GUAUGAGCGAUAGGAUAUACUGAGAUUGAAUGGGUAGAAGGAUUUCUUGUGGGAAAGACAUGAGGAUCACCCAUGUCACGGACC |  |  | 291 | 148 |
| AUAUUUGAUGAGGAUAUCGUUGUGGGUAUAUAGCGAGAAGGCAUUACAUGAGGAUCACCCAUGUAGUGUGGGUU | 25.9 | 37 |  |  |
| GGUGGACAUGAGGAUCACCCAUGUGAGGAUAUCGGCCGGUUCGUGGUGGCUGGCGUCUCGAGAAGGCGCAUAGU | 35 | 45.7 |  |  |
| GGGUACAUCGGAGGAUAUCAUGUAAAUACAUGAGGAUCACCCAUGUCGAUGGAGACAUCGGAGUUUGAGAAGGCCGAUGUACCG |  |  | 150 | 6.58 |
| AUGUUGCGAGGAUAUAUUUACUGGUUGUUGUUUGGUUGGGAACAUGAGGAUCACCCAUGUAGAAGGUGCAUAAC | 54.5 | 49.9 |  |  |
| CAACAGUCAGGAUAUGCAAAAAAAACGCAACGCAAAAAAAAGCAGAAGGGACAUGAGGAUCACCCAUGUUGUCG | 30.2 | 26.3 |  |  |
| UUUGGGAACUCUAUGGGCCGCUACAUGAGGAUCACCCAUGUGCAGGAUAUAGGUGUUACUACCGCCUAGAAGGGCACAGACUGA | 23.4 | 42.5 |  |  |
| UUAAAUCAUGUAGGAUAUGCAUGGCGAAGCUACGCAGAAGGACAUGAGGAUCACCCAUGUUAUAGCUACCGAUAAAGGUGGCAA | 84.3 | 214 |  |  |

From the EternaBench riboswitch data
